This is an account of results in ChEMBL document CHEMBL1165879, “Benzimidazole derivatives related to 2,3-acrylonitriles, benzimidazo[1,2-a]quinolines and fluorenes: synthesis, antitumor evaluation in vitro and crystal structure determination” (Eur J Med Chem, 2010).

Some results are limits rather than exact numbers.

Assay [1] concerns Calf thymus DNA. Nature of the assay: Binding affinity to calf thymus DNA assessed as change in melting temperature at compound/polynucleotide ratio 3 in sodium cacodylate buffer at pH 7. Type of assay: nucleic-acid assay. Conditions: Bos taurus; in the assay text read “compound/polynucleotide ratio 0.3” for “compound/polynucleotide ratio 3”. In outline:
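Thermal melting of ct-DNA, alone and with compound, in sodium cacodylate buffer pH 7.0, I = 0.05 mol dm^-3, DMSO under 1%. Absorbance at 260 nm followed against temperature, heated at 1 °C per minute. Ligand absorbance subtracted and scale normalized. Tm taken as transition midpoint, from the first-derivative maximum or graphically by tangent.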

For the next assay, the system named is NCI-H460. Briefly: Cytotoxicity against human H460 cells after 72 hrs by MTT assay. Type of assay: functional, cell-based. Conditions: NCI-H460, 72 h. In short, it runs like this: (§1)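 Cells grown with FBS, 2 mM L-glutamine, penicillin and streptomycin at 37 °C, 5% CO2, humidified. Seeded in 96-well plates on day 0 at densities set by population doubling time. Five 10-fold dilutions (10^-8 to 10^-4 mol/L), freshly prepared, then 72 h exposure, modified NCI DTP method. Three individual experiments. IC50 from dose-response curves by linear regression.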
Background: Formazan colour is commonly taken as a measure of viable cells.

Another assay has as its system MIA PaCa-2. Nature of the assay: Cytotoxicity against human MIAPaCa2 cells after 72 hrs by MTT assay. Type of assay: functional, cell-based. Conditions: MIA PaCa-2, 72 h. In short, it runs like this:
as §1

The test system of another assay is MCF7. Nature of the assay: Cytotoxicity against human MCF7 cells after 72 hrs by MTT assay. Type of assay: functional, cell-based. To be noted: MCF7, 72 h. In outline:
as §1

The next assay has as its system HeLa. Nature of the assay: Cytotoxicity against human HeLa cells after 72 hrs by MTT assay. Type of assay: functional, cell-based. In short, it runs like this: as §1
Another assay concerns SW-620. Nature of the assay: Cytotoxicity against human SW620 cells after 72 hrs by MTT assay. Type of assay: functional, cell-based. Conditions: SW-620, 72 h. In short, it runs like this:
as §1

For assay [2], the system named is Calf thymus DNA. Briefly: Binding affinity to calf thymus DNA assessed as change in melting temperature at compound/polynucleotide ratio 0.3 in sodium cacodylate buffer at pH 7. Conditions: Bos taurus.

With `Cc1ccc2cc(C#N)c3nc4ccccc4n3c2c1`, the ΔTm (as a rule, the change in melting temperature against a reference sample) with Calf thymus DNA [1] turned out to be 4.8 °C. The IC50 (commonly the midpoint of a concentration-inhibition curve) is over 100 µM in the assay on NCI-H460; over 100 µM in the assay with MIA PaCa-2; 70 µM with MCF7; over 100 µM with HeLa; over 100 µM with SW-620.
As to `N#C/C(=C\c1ccc(Br)cc1)c1nc2ccccc2[nH]1`, the IC50 in the assay on NCI-H460 was over 50 µM; with MIA PaCa-2, 46 µM; in the assay with MCF7 it was 19 µM; with HeLa it was 9 µM; in the assay on SW-620, over 50 µM.
In the case of `COc1ccc(OC)c(/C=C(\C#N)c2nc3ccccc3[nH]2)c1`, in the assay with Calf thymus DNA [2], the ΔTm was found to be 3 °C. Besides, the half-inhibitory concentration (IC50) was 27 µM with NCI-H460; 0.8 µM in the assay with MIA PaCa-2; 12 µM in the assay with MCF7; 1 µM with HeLa; 23 µM in the assay on SW-620.
As to `N#C/C(=C\c1cnc[nH]1)c1nc2ccccc2[nH]1`, the IC50 in the assay on NCI-H460 is over 100 µM; in the assay on MIA PaCa-2, 30 µM; in the assay on MCF7, 92 µM; with HeLa it was 40 µM; in the assay on SW-620 it was 70 µM.
For `N#Cc1ccc2cc(C#N)c3nc4ccccc4n3c2c1`, in that order: 23 µM, over 50 µM, over 50 µM, 16 µM and 14 µM.
With `N#C/C(=C\c1ccc(F)cc1)c1nc2ccccc2[nH]1`, the ΔTm in the assay on Calf thymus DNA [2] came to 3 °C. Also, the IC50 with NCI-H460 worked out at 43 µM; in the assay on MIA PaCa-2 it was 18 µM; in the assay on MCF7 it was 14 µM; in the assay with HeLa it was 15 µM; in the assay on SW-620, 59 µM.
Consider `CC(=O)Nc1ccc(/C=C(\C#N)c2nc3ccccc3[nH]2)cc1`, for which the half-inhibitory concentration (IC50) with NCI-H460 is over 100 µM; in the assay with MIA PaCa-2 it was 48 µM; in the assay on MCF7, 4 µM; in the assay on HeLa, 3 µM; in the assay on SW-620, over 100 µM.
In the case of `N#Cc1cc2ccncc2n2c1nc1ccccc12`, the IC50 in the assay with NCI-H460 was 57 µM; with MIA PaCa-2, 32 µM; in the assay on MCF7, 67 µM; in the assay on HeLa it was 45 µM; in the assay with SW-620, 30 µM.
For `N#C/C(=C\c1cccs1)c1nc2ccccc2[nH]1` the same measures were over 50 µM, over 50 µM, 30 µM, 8 µM and 48 µM.
For `N#Cc1cc2ccc(Br)cc2n2c1nc1ccccc12` the same measures were 37 µM, over 50 µM, 37 µM, 20 µM and 13 µM.
Turning to `Cn1ccc2cc(C#N)c3nc4ccccc4n3c21`, the thermal shift (ΔTm) in the assay on Calf thymus DNA [1] came to 2.4 °C. The IC50 in the assay with NCI-H460 was 22 µM; in the assay with MIA PaCa-2, 4 µM; in the assay on MCF7, 11 µM; in the assay on HeLa it was 0.7 µM; in the assay with SW-620 it was 25 µM.
Regarding `CC(=O)Nc1ccc2cc(C#N)c3nc4ccccc4n3c2c1`, the half-inhibitory concentration (IC50) in the assay on NCI-H460 was found to be 90 µM; in the assay on MIA PaCa-2, 2 µM; with MCF7 it was 5 µM; with HeLa, 2 µM; with SW-620, 5 µM.
With `N#Cc1cc2ccc(F)cc2n2c1nc1ccccc12`, in the assay with Calf thymus DNA [1], the ΔTm was 4.4 °C. Moreover, the IC50 with NCI-H460 was determined as 26 µM; in the assay with MIA PaCa-2, 28 µM; in the assay on MCF7, 50 µM; in the assay on HeLa it was 29 µM; in the assay with SW-620, 22 µM.
Consider `CN(C)c1ccc(/C=C(\C#N)c2nc3ccccc3[nH]2)cc1`, for which the half-inhibitory concentration (IC50) is over 50 µM with NCI-H460; 26 µM in the assay on MIA PaCa-2; 4 µM in the assay with MCF7; over 50 µM with HeLa; over 50 µM in the assay on SW-620.
On to `N#C/C(=C\c1ccncc1)c1nc2ccccc2[nH]1`, for which the half-maximal inhibitory concentration (IC50) was found to be 78 µM in the assay on NCI-H460; 57 µM with MIA PaCa-2; 9 µM with MCF7; 21 µM with HeLa; 42 µM in the assay on SW-620.
As to `Cn1cccc1/C=C(\C#N)c1nc2ccccc2[nH]1`, the ΔTm in the assay with Calf thymus DNA [1] was found to be 0.4 °C. Further, the half-inhibitory concentration (IC50) in the assay on NCI-H460 is 26 µM; with MIA PaCa-2 it was 4 µM; in the assay with MCF7, 13 µM; in the assay with HeLa, 0.8 µM; in the assay on SW-620, 30 µM.
Regarding `N#C/C(=C\c1ccco1)c1nc2ccccc2[nH]1`, the half-inhibitory concentration (IC50) in the assay with NCI-H460 is over 50 µM; in the assay on MIA PaCa-2, 28 µM; with MCF7, 17 µM; with HeLa, 25 µM; with SW-620 it was over 50 µM.
Turning to `COc1cccc2c1C(=O)c1c(O)c3c(c(O)c1C2=O)C[C@@](O)(C(=O)CO)C[C@@H]3O[C@H]1C[C@H](N)[C@H](O)[C@H](C)O1` [DOXORUBICIN], the IC50 in the assay on MIA PaCa-2 was 0.01 µM; in the assay with MCF7, 0.04 µM.
As for `CCN(CC)c1ccc(/C=C(\C#N)c2nc3ccccc3[nH]2)c(O)c1`, the IC50 in the assay with NCI-H460 was determined as 11 µM; in the assay with MIA PaCa-2, 3 µM; with MCF7 it was 2 µM; in the assay with HeLa it was 3 µM; with SW-620, 10 µM.
Consider `COc1ccc(OC)c2c1cc(C#N)c1nc3ccccc3n12`, for which the shift in melting temperature (ΔTm) in the assay with Calf thymus DNA [1] was determined as 4.2 °C. The 50% inhibitory concentration (IC50) in the assay on NCI-H460 turned out to be 14 µM; in the assay with MIA PaCa-2, 23 µM; in the assay with MCF7, 31 µM; with HeLa, 5 µM; in the assay with SW-620 it was 6 µM.
For `N#Cc1cc2ccsc2n2c1nc1ccccc12`, the IC50 with NCI-H460 came out at 30 µM; in the assay with MIA PaCa-2, 28 µM; in the assay on MCF7 it was 31 µM; in the assay with HeLa, 19 µM; in the assay on SW-620 it was 16 µM.
For the compound `Cc1ccc(/C=C(\C#N)c2nc3ccccc3[nH]2)cc1`, in the assay on Calf thymus DNA [1], the ΔTm turned out to be 2.9 °C. The IC50 with NCI-H460 worked out at 81 µM; with MIA PaCa-2, 32 µM; in the assay on MCF7, 8 µM; in the assay on HeLa, 20 µM; in the assay with SW-620 it was 87 µM.
